Series [1] concerns Trypanosoma cruzi. Kind of series: Trypanocidal activity against Trypanosoma cruzi MHOM/Pe/2011/Arequipa DTU 5 epimastigotes after 48 hrs by resazurin dye based assay. The class given is functional, organism-based. The following applies: MHOM/Pe/2011/Arequipa DTU 5, 48 h. An outline of the steps: (§1)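 Exponential-phase epimastigotes were seeded at 5×10^5 mL^-1 with compounds at 100–0.2 µM (DMSO 0.01% v/v) at 28 °C. After 48 h, resazurin was added for another 24 h. SDS was then added and absorbance read at 570 and 600 nm.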
(In general: Resazurin is reduced to fluorescent resorufin, in cell work by metabolically active cells.)

Series [2] concerns Trypanosoma cruzi. Kind of series: Trypanocidal activity against Trypanosoma cruzi IRHOD/CO/2008/SN3 DTU 1 epimastigotes after 48 hrs by resazurin dye based assay. The class given is functional, organism-based. The following applies: IRHOD/CO/2008/SN3 DTU 1, 48 h. An outline of the steps:
as §1

In series [3] the test system is Trypanosoma cruzi. Kind of series: Trypanocidal activity against Trypanosoma cruzi TINF/CH/1956/Tulahuen DTU 6 epimastigotes after 48 hrs by resazurin dye based assay. It is filed as functional, organism-based. Particulars: TINF/CH/1956/Tulahuen DTU 6, 48 h. An outline of the steps: as §1
The next series has as its system Vero. Kind of series: Cytotoxicity against African green monkey Vero cells assessed as reduction in cell viability after 72 hrs by resazurin dye based assay. The following applies: Chlorocebus sabaeus. An outline of the steps:
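Vero monkey kidney cells grown at 37 °C, 5 % CO2, in RPMI with 10 % heat-inactivated FBS. Seeded at 1.25 × 10^4 mL-1 with compound at 1000 to 1 µM (DMSO 0.01 % v/v). After 48 h, resazurin added for a further 24 h, then SDS. Absorbance read at 570/600 nm. IC50 from triplicates in four separate determinations.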

Series [4] can be described thus: Selectivity index, ratio of IC50 for African green monkey Vero cells to IC50 for Trypanosoma cruzi MHOM/Pe/2011/Arequipa DTU 5 epimastigotes. The following applies: read-out: Ratio IC50. It is filed as toxicity. An outline of the steps:
(§2)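 SI is Vero IC50 divided by the IC50 for the stated parasite form. For Vero cytotoxicity, cells were seeded at 1.25×10^4 mL^-1 with compounds at 1000–1 µM, incubated 48 h, then given resazurin for a further 24 h (72 h total), with absorbance read at 570/600 nm. Triplicate, four determinations.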

A short description of series [5]: Selectivity index, ratio of IC50 for African green monkey Vero cells to IC50 for Trypanosoma cruzi IRHOD/CO/2008/SN3 DTU 1 epimastigotes. The following applies: read-out: Ratio IC50. It is filed as toxicity. An outline of the steps:
as §2

Series [6] in a line: Selectivity index, ratio of IC50 for African green monkey Vero cells to IC50 for Trypanosoma cruzi TINF/CH/1956/Tulahuen DTU 6 epimastigotes. The following applies: read-out: Ratio IC50. The class given is toxicity. An outline of the steps:
as §2

Series [7] relates to Trypanosoma cruzi. Kind of series: Trypanocidal activity against Trypanosoma cruzi MHOM/Pe/2011/Arequipa DTU 5 amastigotes infected in African green monkey Vero cells after 72 hrs by Giemsa-staining based microscopic assay. Particulars: MHOM/Pe/2011/Arequipa DTU 5, Vero. The class given is functional, organism-based. An outline of the steps: (§3)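 Vero cells were seeded at 1×10^4/well on coverslips. After 24 h they were infected with culture-derived trypomastigotes (MOI 1:10, 24 h), then washed. Compounds were added at 100–0.2 µM (DMSO 0.01% v/v) for 72 h at 37 °C, 5% CO2. Slides were methanol-fixed and Giemsa-stained; amastigotes and infected cells were counted over 500 host cells. IC50 was derived by curve fitting; triplicate wells, four separate determinations.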

The subject of series [8] is Trypanosoma cruzi. Kind of series: Trypanocidal activity against Trypanosoma cruzi MHOM/Pe/2011/Arequipa DTU 5 trypamastigotes derived from infected Balb/c albino mouse after 24 hrs by resazurin dye based assay. The class given is functional, organism-based. The following applies: MHOM/Pe/2011/Arequipa DTU 5, 24 h. An outline of the steps: (§4)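 Bloodstream trypomastigotes taken from mice at peak parasitaemia were seeded at 2×10^6 mL^-1 in RPMI with 10% FBS. Compounds were added at 50–0.2 µM and incubated 24 h at 37 °C, 5% CO2, then with resazurin for 4 h. SDS was added and absorbance read at 570/600 nm. IC50 was fitted; triplicate, four separate determinations.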

Series [9] has as its system Trypanosoma cruzi. Kind of series: Trypanocidal activity against Trypanosoma cruzi IRHOD/CO/2008/SN3 DTU 1 amastigotes infected in African green monkey Vero cells after 72 hrs by Giemsa-staining based microscopic assay. The class given is functional, organism-based. The following applies: IRHOD/CO/2008/SN3 DTU 1, Vero. An outline of the steps:
as §3

Series [10] has as its system Trypanosoma cruzi. Kind of series: Trypanocidal activity against Trypanosoma cruzi IRHOD/CO/2008/SN3 DTU 1 trypamastigotes derived from infected Balb/c albino mouse after 24 hrs by resazurin dye based assay. The class given is functional, organism-based. The following applies: IRHOD/CO/2008/SN3 DTU 1, 24 h. An outline of the steps: as §4
Series [11] is described as follows: Selectivity index, ratio of IC50 for African green monkey Vero cells to IC50 for Trypanosoma cruzi MHOM/Pe/2011/Arequipa DTU 5 amastigotes infected in African green monkey Vero cells. It is filed as toxicity. The following applies: read-out: Ratio IC50. An outline of the steps: as §2
Series [12] is described as follows: Selectivity index, ratio of IC50 for African green monkey Vero cells to IC50 for Trypanosoma cruzi MHOM/Pe/2011/Arequipa DTU 5 trypamastigotes derived from infected Balb/c albino mouse. The class given is toxicity. Particulars: read-out: Ratio IC50. An outline of the steps:
as §2

Series [13] is described as follows: Selectivity index, ratio of IC50 for African green monkey Vero cells to IC50 for Trypanosoma cruzi IRHOD/CO/2008/SN3 DTU 1 amastigotes infected in African green monkey Vero cells. The class given is toxicity. Particulars: read-out: Ratio IC50. An outline of the steps:
as §2

The nature of series [14]: Selectivity index, ratio of IC50 for African green monkey Vero cells to IC50 for Trypanosoma cruzi IRHOD/CO/2008/SN3 DTU 1 trypamastigotes derived from infected Balb/c albino mouse. It is filed as toxicity. The following applies: read-out: Ratio IC50. An outline of the steps: as §2
Series [15] has as its system Trypanosoma cruzi. Kind of series: Trypanocidal activity against Trypanosoma cruzi TINF/CH/1956/Tulahuen DTU 6 amastigotes infected in African green monkey Vero cells after 72 hrs by Giemsa-staining based microscopic assay. It is filed as functional, organism-based. The following applies: TINF/CH/1956/Tulahuen DTU 6, Vero. An outline of the steps: as §3
Series [16] deals with Trypanosoma cruzi. Kind of series: Trypanocidal activity against Trypanosoma cruzi TINF/CH/1956/Tulahuen DTU 6 trypamastigotes derived from infected Balb/c albino mouse after 24 hrs by resazurin dye based assay. It is filed as functional, organism-based. The following applies: TINF/CH/1956/Tulahuen DTU 6, 24 h. An outline of the steps: as §4
The nature of series [17]: Selectivity index, ratio of IC50 for African green monkey Vero cells to IC50 for Trypanosoma cruzi TINF/CH/1956/Tulahuen DTU 6 amastigotes infected in African green monkey Vero cells. It is filed as toxicity. Particulars: read-out: Ratio IC50. An outline of the steps:
as §2

Series [18] in a line: Selectivity index, ratio of IC50 for African green monkey Vero cells to IC50 for Trypanosoma cruzi TINF/CH/1956/Tulahuen DTU 6 trypamastigotes derived from infected Balb/c albino mouse. It is filed as toxicity. Particulars: read-out: Ratio IC50. An outline of the steps: as §2

SMILES strings stand for the structures.

In general, IC50 refers to the concentration at which inhibition is half-maximal.

Regarding `O=C(CCN1CCN(c2ccc(F)cc2)CC1)c1ccc(F)c(F)c1`, the IC50 in the series on Trypanosoma cruzi [1] is 21.4 µM; with Trypanosoma cruzi [2], 37.6 µM; with Trypanosoma cruzi [3] it was 65.5 µM; in the series with Vero, 385 µM; in the series with Trypanosoma cruzi [7], 28.3 µM; with Trypanosoma cruzi [8], 31.6 µM. In addition, the figures for the IC50 with Trypanosoma cruzi [9] and in the series with Trypanosoma cruzi [10] were 51.1 µM and 42.2 µM, respectively. Further, the selectivity ratio in [4] came to 18; in series [5], 10.3; in series [6], 5.9; in series [11], 13.6; in series [12] it was 12.2; in series [13], 7.5. The selectivity ratio in series [14] worked out at 9.1.
Regarding `O=C(CCN1CCN(c2ccc([N+](=O)[O-])cc2)CC1)c1ccc(F)c(Br)c1`, the IC50 in the series with Trypanosoma cruzi [1] was determined as 36.5 µM; in the series on Trypanosoma cruzi [2] it was 37.5 µM; with Trypanosoma cruzi [3], 19.1 µM; with Vero, 256 µM; in the series with Trypanosoma cruzi [15] it was 38.7 µM; in the series with Trypanosoma cruzi [16], 32.1 µM. The selectivity ratio worked out at 7 in series [4]; 6.8 in [5]; 13.4 in series [6]; 6.6 in series [17]; 8 in [18].

These data come from ChEMBL document CHEMBL4118256, “Second Generation of Mannich Base-Type Derivatives with in Vivo Activity against Trypanosoma cruzi” (J Med Chem, 2018).
